This is one part of a sample in which hits are shown more often than they occur.
A1 apoptosis 2: A1 inhibitors via caspase activation, primary screen, cell-based, luminescence, HTS, two replicates; MEF A1-2A-BIM cells, caspase-Glo luminescence, 3 h; percent of clofoctol response, DMSO zero; caspase activation, % (concentration not given with the values); 24,000 tested, under 10 active; in the data active = caspase activation above about 5.9%
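Material: A1-2A-BIM-expressing MEF cells. Buffer or medium: RPMI-1640 plus 10% FBS. Incubation: cells settled overnight, compound exposure 3 h at 37 °C, 5% CO2. Signal: Caspase-Glo 3/7 luminescence, 1 h at room temperature.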
T cruzi intra: inhibitors of intracellular Trypanosoma cruzi, primary screen, cell-based, plate reader, single point, set 2. intracellular Trypanosoma cruzi in host cells. activity score (inhibition), % at 5.01 µM. 4.9% of 22,000 active. AID 651903, 2012; in the data active = activity score above about 55%;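 also: parasites and compound incubated about four days before reading; 0% = median of neutral control wells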
INS-1E rescue: protection of INS-1E cells from cytokine death, primary screen, ATP luminescence, single point | 0.1% of 20,000 active | INS-1E cytokine-induced death, 48 h; normalised: neutral wells 0, positive control 100 | protection from cytokine-induced ATP loss, % at 10 µM;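 active = mean replicate protection from cytokine-induced ATP loss at least 50% and at least 75% of replicates each reaching 50%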
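assay system = INS-1E rat insulinoma cells | amount = 8000 cells per well | medium = phenol-red-free RPMI with 5% fetal bovine serum | doses = one compound concentration, pin transfer | timing = 48 h cytokine plus compound treatment, 10 min reagent incubation | also added = IL-1β, TNF-α and IFN-γ cytokine mix | signal = CellTiter-Glo luminescence measuring cellular ATP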
Numbers without * were called inactive; ? = inconclusive; / = not tested or not shown.

SMILES	A1 apoptosis 2	T cruzi intra	INS-1E rescue
Cc1ccc(S(=O)(=O)Nc2ccc3c(c2)CC(=O)N([C@@H](C)CO)C[C@H](C)[C@@H](CN(C)Cc2ccc(C(=O)Nc4ccccc4N)cc2)O3)cc1	0	50	8
COCCOC(=O)N1C(=O)[C@@]2(c3cc(C#CC4=CCCCC4)ccc31)[C@H](C(=O)N1CCN(c3ncccn3)CC1)[C@H]1C(=O)O[C@H](c3ccccc3)[C@H](c3ccccc3)N1[C@@H]2c1ccc(O)cc1	0	/	/
C[C@@H]1CN([C@@H](C)CO)C(=O)c2cc(NC(=O)Nc3ccc(C(F)(F)F)cc3)ccc2O[C@H]1CN(C)CC1CCCCC1	1	40	-22
C[C@H](CO)N1C[C@H](C)[C@H](CN(C)Cc2ccc(Cl)c(Cl)c2)Oc2c(NC(=O)Nc3ccccc3)cccc2C1=O	0	16	-46
C[C@H](CO)N1C[C@H](C)[C@H](CN(C)S(=O)(=O)c2ccc(Oc3ccccc3)cc2)OCc2cnnn2CCCC1=O	0	70*	8
O=C(CCCCCCC(=O)Nc1ccccc1O)NN=C1CCCC1	/	-10	6
C[C@@H]1CN([C@H](C)CO)C(=O)c2cc(NS(=O)(=O)c3ccc(Cl)cc3)ccc2O[C@@H]1CN(C)Cc1ccc(Cl)c(Cl)c1	/	85*	-23
COC(=O)[C@H](Cc1ccc(N=[N+]=[N-])cc1)N1CC2=C[C@H]([C@@H](O)Cc3ccccc3)n3c(=O)n(C)c(=O)n3[C@@H]2[C@@H](C2CC2)O1	0	/	/
C[C@@H]1CN([C@H](C)CO)C(=O)Cc2cc(NC(=O)Nc3ccc4c(c3)OCO4)ccc2O[C@H]1CN(C)Cc1ccc(Oc2ccccc2)cc1	-1	78*	-47
O=C(N/N=C/c1cc(Br)cc(Br)c1O)c1ccccn1	/	78*	-42
Cc1ccc(S(=O)(=O)Nc2ccc3c(c2)CC(=O)N([C@@H](C)CO)C[C@H](C)[C@@H](CN(C)S(=O)(=O)c2ccccc2)O3)cc1	/	-1	5
CC(C)(C)OC(=O)Nc1cccc(/C=N/NC(=O)c2ccccn2)c1	/	13	1
C[C@@H]1CN([C@H](C)CO)C(=O)c2cccc(NC(=O)Nc3ccc(C(F)(F)F)cc3)c2O[C@H]1CN(C)Cc1ccc(C(F)(F)F)cc1	0	37	10
C[C@H]1CN([C@@H](C)CO)C(=O)c2cc(NC(=O)Nc3ccc(C(F)(F)F)cc3)ccc2O[C@H]1CN(C)CC1CCCCC1	1	73*	-95
C[C@@H]1CN([C@H](C)CO)C(=O)Cc2cc(NS(=O)(=O)c3ccc(Cl)cc3)ccc2O[C@H]1CN(C)S(=O)(=O)c1ccc(F)cc1	0	-6	10
C[C@@H]1CN([C@@H](C)CO)C(=O)c2cccc(NC(=O)CCCCCC(=O)Nc3ccccc3N)c2O[C@H]1CN(C)Cc1ccc(Oc2ccccc2)cc1	0	84*	-3
O=C(NO)c1ccc(C(=O)N/N=C/c2cccnc2)cc1	/	2	-10
C[C@@H]1CN([C@@H](C)CO)C(=O)Cc2cc(NC(=O)Nc3ccc4c(c3)OCO4)ccc2O[C@@H]1CN(C)Cc1ccc(C(F)(F)F)cc1	/	68*	-8
O=C(N/N=C/C1=CCCCC1)c1ccccc1O	-2	0	-4
Cc1noc(C)c1NC(=O)Nc1cccc2c1O[C@@H](CN(C)S(C)(=O)=O)[C@@H](C)CN([C@@H](C)CO)C2=O	/	67*	-59
O=C(CCCCC(=O)N/N=C/c1ccc(O)cc1Br)NO	-1	/	/
CCN(CC)c1ccc(/C=N/NC(=O)CCCCCCC(=O)Nc2ccccc2O)c(O)c1	0	66*	-8
O=C(CCCCCCC(=O)NN=C1CCCC1)NO	0	/	/
C[C@@H]1CN([C@H](C)CO)C(=O)Cc2cc(NC(=O)Nc3ccc(C(F)(F)F)cc3)ccc2O[C@@H]1CN(C)S(=O)(=O)c1ccc(F)cc1	0	72*	-9
COc1ccc(NC(=O)Nc2ccc3c(c2)CC(=O)N([C@@H](C)CO)C[C@H](C)[C@@H](CN(C)Cc2ccc(C(=O)Nc4ccccc4N)cc2)O3)cc1	-1	63*	-6
SMILES	A1 apoptosis 2	T cruzi intra	INS-1E rescue
C[C@H](CO)N1C[C@H](C)[C@H](CN(C)Cc2ccc(C(F)(F)F)cc2)Oc2ccc(NS(=O)(=O)c3ccccc3)cc2CC1=O	/	6	2
COc1ccc(CN(C)C[C@@H]2Oc3ccc(NS(=O)(=O)c4ccc(F)cc4)cc3CC(=O)N([C@H](C)CO)C[C@H]2C)cc1	/	41	-2
C[C@H](CO)N1C[C@H](C)[C@H](CN(C)Cc2ccccc2)Oc2ccc(NC(=O)Nc3cccc4ccccc34)cc2CC1=O	/	40	-11
Cc1noc(C)c1S(=O)(=O)Nc1ccc2c(c1)C(=O)N([C@H](C)CO)C[C@H](C)[C@H](CN(C)Cc1ccc(-c3ccccc3)cc1)O2	0	65*	-17
C[C@@H]1CN([C@@H](C)CO)C(=O)c2cc(NC(=O)CCCN(C)C)ccc2O[C@H]1CN(C)Cc1ccc(C(F)(F)F)cc1	/	-18	5
C[C@H](CO)N1C[C@H](C)[C@@H](CN(C)Cc2ccncc2)Oc2ccc(NS(=O)(=O)c3cccs3)cc2C1=O	0	3	0
C[C@@H]1CN([C@H](C)CO)C(=O)c2cc(NS(=O)(=O)c3ccc(F)cc3)ccc2O[C@@H]1CN(C)Cc1ccc(C(F)(F)F)cc1	/	24	-6
Cc1cc(C(=O)Nc2cccc3c2O[C@H](CN(C)Cc2ccc(C(F)(F)F)cc2)[C@@H](C)CN([C@H](C)CO)C3=O)n(C)n1	1	69*	-18
C[C@H](CO)N1C[C@H](C)[C@H](CN(C)CC2CC2)Oc2c(NS(=O)(=O)c3cn(C)cn3)cccc2C1=O	-2	-7	1
C=CCC/C=N/NC(=O)CCCCCCC(=O)NO	-1	/	/
C[C@@H]1CN([C@H](C)CO)C(=O)Cc2cc(NC(=O)Cc3cn(C)c4ccccc34)ccc2O[C@H]1CN(C)CC1CCCCC1	0	60*	-1
C[C@@H]1CN([C@H](C)CO)C(=O)c2cccc(NC(=O)CCCCCC(=O)Nc3ccccc3N)c2O[C@@H]1CN(C)S(=O)(=O)c1ccc(Cl)cc1	-1	?	1
C[C@H]1CN([C@@H](C)CO)C(=O)Cc2cc(NC(=O)Nc3ccc(C(F)(F)F)cc3)ccc2O[C@H]1CN(C)Cc1ccncc1	2	68*	-1
C[C@@H]1CN([C@H](C)CO)C(=O)Cc2cc(NC(=O)Nc3ccccc3)ccc2O[C@@H]1CN(C)Cc1ccc(Oc2ccccc2)cc1	2	72*	-69
C[C@@H]1CN([C@H](C)CO)C(=O)c2cccc(NS(=O)(=O)c3ccc(Cl)cc3)c2O[C@H]1CN(C)Cc1ccc(Oc2ccccc2)cc1	-1	58*	0
O=C(CCCCC(=O)N/N=C/c1ccc(-c2cccc(Cl)c2)o1)NO	/	19	149*
C[C@@H]1CCCCO[C@@H](CN(C)Cc2ccncc2)[C@@H](C)CN([C@@H](C)CO)C(=O)c2cc(NC(=O)Nc3ccc(C(F)(F)F)cc3)ccc2O1	0	/	/
